The source made the active and inactive calls. The calls are words filed in the database; no cut-off is given here. Peptide text beside a SMILES is read from it.

Test [1] deals with J774.A1. The experiment in a line: Antiinflammatory activity in mouse J774A.1 cells assessed as decrease in LPS-stimulated TNFalpha production at 3 ug/ml. The test is classed as functional, cell-based. In outline:
(§1)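 J774A.1 murine macrophages at 1 × 10⁶/mL in RPMI 1640 with 10% heat-inactivated FBS and 2 mM L-glutamine, 37 °C, 5% CO₂. Cells preincubated with cyclopeptide at 37 °C for 30 min, then stimulated with LPS (0.1 µg/mL) for a further 6 h. TNF-α and IL-6 in culture medium measured by ELISA. DMSO-treated cells served as controls.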

Test [2] concerns J774.A1. The experiment in a line: Antiinflammatory activity in mouse J774A.1 cells assessed as decrease in pam3Cys-stimulated IL6 production at 3 ug/ml. It is filed as functional, cell-based. Summed up:
(§2)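 J774A.1 murine macrophages at 1 × 10⁶/mL in RPMI 1640 with 10% heat-inactivated FBS and 2 mM L-glutamine, 37 °C, 5% CO₂. Cells pretreated with cyclopeptide for 30 min, then stimulated with the TLR2 ligand Pam3Cys for an additional 6 h. TNF-α or IL-6 in culture medium determined by ELISA.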

For test [3], the system named is J774.A1. In words: Antiinflammatory activity in mouse J774A.1 cells assessed as decrease in LPS-stimulated IL6 production at 3 ug/ml.
Test [4] concerns J774.A1. In words: Antiinflammatory activity in mouse J774A.1 cells assessed as decrease in LPS-stimulated IL6 production at 30 ug/ml. It is filed as functional. Further details: scale not given: the % may be the effect or the level left. Summed up:
as §1

The test system of test [5] is J774.A1. In words: Antiinflammatory activity in mouse J774A.1 cells assessed as decrease in pam3Cys-stimulated TNFalpha production at 1 ug/ml. The test is classed as functional, cell-based. Summed up:
as §2

Test [6] has as its system J774.A1. The experiment in a line: Antiinflammatory activity in mouse J774A.1 cells assessed as decrease in LPS-stimulated TNFalpha production at 30 ug/ml. The test is classed as functional. Further details: scale not given: the % may be the effect or the level left. In outline: as §1
The subject of test [7] is J774.A1. In words: Antiinflammatory activity in mouse J774A.1 cells assessed as decrease in pam3Cys-stimulated IL6 production at 3 ug/ml.
The test system of test [8] is J774.A1. The experiment in a line: Antiinflammatory activity in mouse J774A.1 cells assessed as decrease in LPS-stimulated TNFalpha production at 1 ug/ml. The test is classed as functional, cell-based. Summed up:
as §1

For test [9], the system named is J774.A1. In words: Antiinflammatory activity in mouse J774A.1 cells assessed as decrease in pam3Cys-stimulated TNFalpha production at 3 ug/ml. It is filed as functional. In outline:
as §2

Test [10] deals with J774.A1. The experiment in a line: Antiinflammatory activity in mouse J774A.1 cells assessed as decrease in LPS-stimulated IL6 production at 3 ug/ml. It is filed as functional, cell-based. In outline: as §1
For a further test, the system named is Ca9-22. In words: Cytotoxicity against human Ca9-22 cells. It is filed as functional, cell-based.
Another test deals with MCF7. In words: Cytotoxicity against human MCF7 cells. It is filed as functional, cell-based.
The subject of a further test is HepG2. In words: Cytotoxicity against human HepG2 cells. The test is classed as functional, cell-based.
The test system of a further test is KB. The experiment in a line: Cytotoxicity against human KB cells. It is filed as functional, cell-based.
In the next test the test system is Hep 3B2. The experiment in a line: Cytotoxicity against human Hep3B cells. The test is classed as functional, cell-based.
The test system of the next test is A549. In words: Cytotoxicity against human A549 cells. It is filed as functional, cell-based.
The next test relates to MDA-MB-231. In words: Cytotoxicity against human MDA-MB-231 cells. The test is classed as functional, cell-based.
In test [11] the test system is J774.A1. In words: Antiinflammatory activity in mouse J774A.1 cells assessed as decrease in pam3Cys-stimulated TNFalpha production at 10 ug/ml. It is filed as functional. In outline: as §2
The test system of test [12] is J774.A1. In words: Antiinflammatory activity in mouse J774A.1 cells assessed as decrease in pam3Cys-stimulated IL6 production. The test is classed as functional, cell-based. In outline: as §2
Test [13] relates to J774.A1. The experiment in a line: Antiinflammatory activity in mouse J774A.1 cells assessed as decrease in pam3Cys-stimulated TNFalpha production at 50 ug/ml. It is filed as functional. In outline: as §2
The subject of test [14] is J774.A1. The experiment in a line: Antiinflammatory activity in mouse J774A.1 cells assessed as decrease in pam3Cys-stimulated TNFalpha production at 30 ug/ml. It is filed as functional. Summed up:
as §2

The test system of test [15] is J774.A1. The experiment in a line: Antiinflammatory activity in mouse J774A.1 cells assessed as decrease in pam3Cys-stimulated TNFalpha production at 5 ug/ml. The test is classed as functional. In outline:
as §2

For test [16], the system named is J774.A1. The experiment in a line: Antiinflammatory activity in mouse J774A.1 cells assessed as decrease in LPS-stimulated IL6 production at 3 to 50 ug/ml. The test is classed as functional, cell-based. Summed up: as §1
The test system of test [17] is J774.A1. The experiment in a line: Antiinflammatory activity in mouse J774A.1 cells assessed as decrease in LPS-stimulated TNFalpha production at 3 to 50 ug/ml. It is filed as functional, cell-based. Summed up:
as §1

For test [18], the system named is J774.A1. In words: Antiinflammatory activity in mouse J774A.1 cells assessed as decrease in pam3Cys-stimulated IL6 production at 3 to 50 ug/ml. It is filed as functional, cell-based. Summed up:
as §2

For the compound `CC(C)C[C@@H]1NC(=O)CNC(=O)[C@@H]2CCCN2C(=O)[C@H]([C@@H](C)O)NC(=O)[C@H](Cc2c[nH]c3ccccc23)NC(=O)[C@H](C)NC(=O)[C@H](CC(N)=O)NC1=O` [CYCLOMONTANIN A] (cyclo(AWTPGLN)), the outcome in the test on J774.A1 [1], in the test on J774.A1 [2], in the test on J774.A1 [3], in the test on J774.A1 [5], with J774.A1 [7] and in the test on J774.A1 [8] was Active. Also, the Activity entry with J774.A1 [9] (1 ug/ml, in the assay text read “at 1 ug/ml” for “at 3 ug/ml”) was “Active”; with J774.A1 [10], “Active”. Besides, the Activity with J774.A1 [4] and in the test with J774.A1 [6] was 50% in each case.
As for `CC(C)[C@@H]1NC(=O)[C@H](Cc2ccccc2)NC(=O)CNC(=O)[C@@H]2CCCN2C(=O)[C@H](C)NC(=O)[C@H](CO)NC1=O` [ANNUMURICATIN C] (cyclo(APGFVS)), the outcome in the test on Ca9-22, with MCF7, with HepG2, in the test on Hep 3B2, in the test on A549 and in the test with MDA-MB-231 was inactive. Moreover, the midpoint of inhibition in the test with KB, the IC50, lay at 1000 nM. Besides, the Activity in the test on J774.A1 [4] and with J774.A1 [6] was 50% throughout.
Consider `CC(C)C[C@@H]1NC(=O)CNC(=O)[C@@H]2CCCN2C(=O)[C@H](CC(N)=O)NC(=O)[C@H](C)NC(=O)[C@H](Cc2ccc(O)cc2)NC(=O)[C@@H]2CCCN2C1=O` [CYCLOMONTANIN D] (cyclo(ANPGLPY)), for which the inhibition at 10 µg/mL in the test with J774.A1 [11] turned out to be 60%. In addition, the Activity entry is “Dose-dependent effect” in the test with J774.A1 [12], 50% in the test with J774.A1 [4] and 50% in the test on J774.A1 [6]. Moreover, the inhibition at 50 µg/mL in the test on J774.A1 [13] is 90%. In addition, the inhibition at 30 µg/mL in the test with J774.A1 [14] was determined as 85%. In addition, the inhibition at 5 µg/mL in the test with J774.A1 [15] was found to be 50%. Besides, in the test on J774.A1 [9], the inhibition at 3 µg/mL came to 20%.
In the case of `CC(C)[C@@H]1NC(=O)[C@H](Cc2c[nH]cn2)NC(=O)[C@H](CC(N)=O)NC(=O)[C@H](Cc2ccccc2)NC(=O)[C@H]([C@@H](C)O)NC(=O)[C@@H]2CCCN2C(=O)[C@@H]2CCCN2C(=O)[C@H](Cc2ccccc2)NC(=O)[C@H](CC(N)=O)NC1=O` [CYCLOMONTANIN C] (cyclo(FNHVNFPPT)), the result with J774.A1 [16], in the test with J774.A1 [17] and in the test on J774.A1 [18] was Active. For the same compound, the Activity in the test with J774.A1 [4] and in the test with J774.A1 [6] was 50% each time.

The record behind these values is ChEMBL document CHEMBL1156640, “Cyclopeptides with anti-inflammatory activity from seeds of Annona montana” (J Nat Prod, 2008).
